Source: PubChem BioAssay (The Scripps Research Institute Molecular Screening Center)
The list is not random: actives were taken first. Their share in the collection is about 4.6%.
TAAR1 antagonist – human TAAR1 antagonists, primary screen, Fluo-8 calcium fluorescence, CHO RD-HGA16 cells | antagonist | hit rate 1.5% among 360,000 | Trace amine-associated receptor 1 (Homo sapiens), Q96RJ0 | inhibition, % at 3 µM;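 active = inhibition above a per-plate cutoff, the mean inhibition of test compounds on that plate plus 3 SD, cut at about 49% in these data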;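 also: 0% = DMSO plus EC80 beta-PEA response and 100% = DMSO alone without agonist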
Target sequence (Q96RJ0 whole entry, looked up): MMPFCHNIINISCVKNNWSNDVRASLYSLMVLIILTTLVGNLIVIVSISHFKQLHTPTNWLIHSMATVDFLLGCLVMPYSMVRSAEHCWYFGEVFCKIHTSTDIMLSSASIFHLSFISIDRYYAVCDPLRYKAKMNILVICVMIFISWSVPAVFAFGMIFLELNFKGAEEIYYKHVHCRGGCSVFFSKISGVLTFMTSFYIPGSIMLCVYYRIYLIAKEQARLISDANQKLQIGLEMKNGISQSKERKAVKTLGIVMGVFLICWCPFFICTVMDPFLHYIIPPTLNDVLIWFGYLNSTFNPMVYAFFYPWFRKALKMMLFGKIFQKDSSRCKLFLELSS
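Material: CHO RD-HGA16 cells bearing hTAAR1; compound dosing: one-point dosing, 3 µM nominal final; schedule: dye loading 75 min at 37 °C, then 30 min room temperature; measured by: calcium fluorescence with Fluo-8; control set: vehicle and agonist controls; replication: n of 1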
OX1R antag-1 – OX1R (HCRTR1) antagonists, primary screen, fluorescence, CHO/OX1R cells, Fluo-8 calcium, orexin A; Orexin/Hypocretin receptor type 1 (Homo sapiens), O43613; Fluo-8 calcium fluorescence; inhibition, % at 5 µM; hit rate 0.43% among 330,000;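 active = inhibition above its plate's threshold, mean inhibition of all tested compounds on the plate plus 3 SD, cut at about 37% in these data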;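 also: 0% = orexin A challenge wells and 100% = SB-334867-A antagonist wells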
GPR7 antag – GPR7 receptor antagonists, primary screen, cell-based, fluorescence, single concentration; Neuropeptides B/W receptor type 1 (Homo sapiens), P48145; hit rate 1.1% among 290,000; GPR7-expressing cells, fluorescence antagonist assay; inhibition, % at 4.4 µM; AID 1861, 2009; in the data active = inhibition above about 16%, passing the limit was not always enough;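 also: cells stimulated with the agonist NPW; 0% = agonist with vehicle and 100% = vehicle without agonist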
Target sequence (P48145 whole entry, looked up): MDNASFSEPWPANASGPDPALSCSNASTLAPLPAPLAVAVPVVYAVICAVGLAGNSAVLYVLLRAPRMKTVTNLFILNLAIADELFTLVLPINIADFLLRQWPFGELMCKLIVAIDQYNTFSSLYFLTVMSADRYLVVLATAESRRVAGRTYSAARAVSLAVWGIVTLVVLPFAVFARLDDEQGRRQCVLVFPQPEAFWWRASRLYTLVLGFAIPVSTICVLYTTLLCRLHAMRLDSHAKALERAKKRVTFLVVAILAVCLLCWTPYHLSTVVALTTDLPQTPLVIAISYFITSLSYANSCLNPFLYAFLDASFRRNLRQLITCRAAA
TAAR1 ag – human TAAR1 agonists, primary screen, Fluo-8 calcium fluorescence, CHO RD-HGA16 cells | vehicle wells 0%, saturating PEA agonist 100% | activation, % at 3 µM | hit rate 0.99% among 360,000 | AID 624467, 2012;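 active = activation above the mean activation of all test compounds in the run plus 3 SD, cut at about 38% in these data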
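Test system: RD-HGA16 (CHO) cells co-expressing Gα16 and hTAAR1; dosing: one-point dosing at 3 µM (nominal); timing: 17-24 h seeding, 75 min 37 °C dye, 30 min RT; signal: kinetic Fluo-8 calcium fluorescence; read-out basis: % activation relative to PEA EC100 response; controls: DMSO and PEA EC100; replicates: n 1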
CHO parental Ca – ATP-evoked calcium signal inhibitors, parental CHO, primary screen, counter-screen for OX1R antagonist project, cell-based, fluorescence, Fluo-8 calcium dye | AID 463079, 2010 | hit rate 0.63% among 330,000 | inhibition, % at 5.6 µM | parental CHO-K1, ATP-induced calcium, Fluo-8 fluorescence;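 active = inhibition above that plate's mean sample inhibition plus 3 SD, cut at about 26% in these data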;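 also: 0% = ATP-challenged DMSO wells and 100% = DMSO wells without ATP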
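material = parental CHO cells | also added = ATP as calcium-mobilizing challenge | dosing = single point at 5.6 µM | detection = intracellular calcium via Fluo-8 no-wash fluorescent dye | read-out = % inhibition | benchmarks = low control ATP plus DMSO, high control DMSO only | repeats = one well per compound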
OX1R antag-2 – antagonists of human orexin 1 receptor (OX1R) | inhibition, % at 6.6 µM | OX1R-expressing cells, FRET antagonist read-out | hit rate 1.8% among 330,000 | Orexin/Hypocretin receptor type 1 (Homo sapiens), O43613; in the data active = inhibition mostly above about 38%, no sharp cut-off; inactive = mostly below about 40%;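 also: 0% = agonist challenge alone and 100% = reference antagonist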
An asterisk follows results filed as active; / = not tested or not shown.

SMILES | TAAR1 antagonist | OX1R antag-1 | GPR7 antag | TAAR1 ag | CHO parental Ca | OX1R antag-2
Oc1ccc(-c2nc3ccccn3c2NCc2ccco2)cc1 | 51.6* | 1.7 | -6.9 | 18.7 | 3.1 | 18.6
C=CCNC(=O)COC(=O)c1ccc(Sc2nncn2C)c([N+](=O)[O-])c1 | 14.8 | -22.6 | 1.0 | -1.0 | 5.0 | 72.7*
COc1ccc(OC)c2sc(N3CCc4ccccc4C3)nc12 | -10.6 | -23.4 | -16.5 | -2.8 | -30.4 | 31.4
O=C(/C=C/c1cccs1)c1ccc(N2CCOCC2)cc1 | 19.3 | 3.4 | 1.4 | 6.8 | -9.1 | 65.0*
CCOC(=O)CSc1nc2c(c(-c3ccc(C)o3)c1C#N)CCCC2 | 41.7 | -31.6 | -7.1 | 7.5 | 32.8* | 15.0
CCCC(=O)OCCNc1cc(Sc2nc3ccccc3[nH]2)c2nonc2c1[N+](=O)[O-] | 28.3 | 13.0 | 25.3* | -0.5 | 37.6* | 65.2*
COc1ccc([N+](=O)[O-])cc1NC(=S)NC(C)=O | -4.5 | -12.8 | -4.3 | 7.3 | -2.1 | 12.1
COc1cccc(-c2ccccc2C2=CC(=O)CC(C)(C)C2=O)c1 | -22.1 | / | / | -1.5 | / | /
COc1ccc(S(=O)(=O)Nc2ccccc2-c2nnn(CC(=O)Nc3ccccc3OC)n2)cc1 | 36.9 | 33.0 | -9.5 | 2.0 | 44.4* | 60.2*
O=C(Oc1ccc2ccccc2c1Br)N1CCCCCC1 | 16.0 | -14.8 | -5.6 | 17.2 | 33.0* | 18.5
O=C(c1nn2c(C(F)(F)F)cc(-c3ccccc3)nc2c1Cl)N1CCOCC1 | -17.9 | -29.1 | -8.2 | 2.4 | -14.4 | 7.1
CC(C)(C)NC(=O)CN(Cc1cccs1)C(=O)C1COc2ccccc2O1 (stereo not given) | 12.2 | -35.5 | -1.1 | 3.5 | -10.4 | 12.1
Cn1cc(C(=O)Nc2ccc(F)c(Cl)c2)cn1 | -7.7 | 7.4 | 10.6 | 1.4 | 11.3 | -7.3
COc1ccc(NC(=O)Nc2nnc(-c3ccncc3)s2)cc1 | 49.0* | -11.6 | -12.7 | 17.1 | 9.1 | 7.5
Cc1c(Cl)cccc1NC(=S)NCc1ccccc1 | -1.1 | -12.2 | 2.4 | 8.6 | -8.1 | 8.1
Cc1c(C(=O)NCCc2ccc3c(c2)OCCO3)oc2ccccc12 | 29.5 | 5.5 | 0.6 | 9.9 | -8.3 | 37.6*
COc1ccc(OC)c(NC(=O)C(C)SCc2nc3sc(C)c(C)c3c(=O)[nH]2)c1 (stereo not given) | -2.2 | 23.2 | / | 6.1 | -33.1 | 53.7*
Cc1ccc(S(=O)(=O)N2CCCN(c3nc4cc(C)ccc4cc3C#N)CC2)cc1 | 3.7 | 37.7 | -6.3 | -1.7 | -21.2 | 48.3*
O=C(CSc1nccn1-c1ccc(F)cc1)Nc1ccc2c(c1)OCO2 | -2.4 | -10.5 | 7.4 | -0.2 | -11.2 | 35.3
Cn1cnnc1SCC(=O)Nc1ccc2nc(SCc3cccc4ccccc34)sc2c1 | 16.6 | -14.5 | 18.1 | 41.7* | -34.7 | 34.9
CC(C)[C@@H]1Cc2[nH]c(=O)[nH]c(=O)c2[C@H](c2ccc(F)cc2)O1 | -15.8 | / | / | 1.6 | / | /
O=C(CCSCc1ccccc1F)NCCc1ccccc1 | 76.3* | -3.4 | 0.7 | 39.0* | -11.2 | 19.3
O=C(CSc1nnc(Cc2ccccc2)n1-c1ccccc1)NNC(=O)Cc1ccccc1 | -12.1 | -15.9 | 1.7 | 23.9 | -13.3 | 57.3*
O=C(NCc1ccc(F)c(F)c1)c1cccc2c(-c3cccnc3)coc12 | 43.8 | / | / | 6.8 | / | /
CCOc1cc(S(=O)(=O)Nc2ccc(CC)cc2)ccc1Cl | 14.3 | -2.9 | -11.8 | -0.4 | 41.9* | 12.3
SMILES | TAAR1 antagonist | OX1R antag-1 | GPR7 antag | TAAR1 ag | CHO parental Ca | OX1R antag-2
N=c1c(C(=O)NCC2CCCO2)cc2c(=O)n3ccccc3nc2n1Cc1ccc(F)cc1 (stereo not given) | -8.0 | -27.7 | 9.3 | -1.2 | 9.5 | 54.5*
C/C(=N/NC(=O)c1cc2ccccc2cc1O)C1C(=O)c2ccccc2C1=O | -1.9 | 12.3 | 1.6 | 8.7 | -8.4 | 65.2*
COc1ccc(-c2noc(CSc3nnc(Cc4ccccc4)n3-c3cccc(C)c3)n2)cc1OC | 10.9 | 2.7 | -0.7 | 4.7 | -11.6 | 39.1*
NC(Cc1ccccc1)C(O)(c1ccccc1)c1ccccc1 (stereo not given) | 8.6 | -14.4 | 8.3 | 2.6 | -35.7 | 4.0
CC(=O)c1ccc(S(=O)(=O)N2CCC(NC(=O)Nc3cccc(F)c3)CC2)cc1 | 48.2 | -16.1 | -1.8 | 13.7 | -5.9 | -0.2
S=C(NCCc1ccc(Cl)cc1)Nc1ccc(Cl)cc1Cl | 49.5* | 6.5 | -0.9 | 1.8 | 15.5 | 59.2
O=C(NC1CCCc2ccccc21)N[C@@H](Cc1ccccc1)C(=O)O (stereo not given in full) | 9.8 | -3.7 | -8.4 | 3.5 | -6.1 | -6.6
CCOC(=O)/C=c1\s/c(=C(\C#N)C(N)=O)n(-c2ccccc2)c1=O | 1.8 | -11.5 | 0.5 | 0.0 | -8.7 | 57.1*
O=C(N/N=C/c1ccc(F)cc1)c1ccc(OCc2ccccc2)cc1 | -2.3 | -3.5 | 2.3 | 0.5 | -6.6 | 2.3
Cc1cc(O)ccc1-c1cc(C(=O)NCc2ccc(F)cc2)[nH]n1 | 32.3 | / | / | 49.0* | / | /
COc1ccc2cc(CN(CC3CCCO3)S(=O)(=O)c3ccccc3)c(=O)[nH]c2c1 (stereo not given) | 3.2 | -9.4 | -5.3 | 19.4 | -11.9 | 11.7
O=C1C2C3c4ccccc4C(c4ccccc43)C2C(=O)N1c1ccncc1 (stereo not given) | 19.8 | / | -1.9 | 1.1 | / | /
O=C1NC(Cc2ccc(O)cc2)c2nc3cc(F)c(F)cc3c(=O)n2-c2ncccc21 (stereo not given) | -8.2 | / | / | 2.9 | / | /
CC1=NNC(=O)/C1=C\c1cn(-c2ccccc2)nc1-c1cccs1 | 86.1* | 72.8* | 11.7 | 37.3 | 62.7* | 28.2
CNS(=O)(=O)c1ccc(NC(=O)c2cncc(Br)c2)cc1 | 10.3 | 5.0 | 3.9 | 4.2 | 13.5 | 11.0
O=C(NCc1ccccc1)[C@H]1CCCN1C(=O)[C@H]1CCCN1C(=O)C1CCCCC1 | 6.6 | / | / | -0.6 | / | /
O=C(Nc1cccnc1)c1cc(F)c(F)cc1Cl | -18.6 | -4.3 | -5.4 | 7.8 | -1.1 | 25.6
CN(C(=O)c1cccnc1)c1nc(-c2ccccc2)cs1 | -2.9 | 13.5 | 8.3 | 5.6 | 51.2* | 13.3
Nc1cc(OC(=O)c2cccs2)nn1S(=O)(=O)c1ccccc1 | 18.4 | -4.3 | -12.3 | 39.7* | -7.7 | 28.1
